Data set [1] concerns the target T1, ATP-dependent translocase ABCB1 (Homo sapiens, UniProt P08183). Briefly: Inhibition of P-gp-mediated paclitaxel-resistance in P-glycoprotein-expressing human LCC-6 cells assessed as fold decrease in paclitaxel IC50 for cytotoxic activity at 1 uM after 5 days by MTS assay relative to control. The data set is classed as cell-based. The note with it: lcc-6, 120 h. A digest of the protocol: (§1)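 ABCB1-transfected LCC6MDR cells (6000 per well) given serial paclitaxel, doxorubicin or vincristine with or without 1 μM modulator for 5 days at 37 °C. MTS/PMS added for 2 h, absorbance 490 nm. IC50 from dose-response curves. RF = IC50 without modulator / IC50 with modulator; mean ± SEM.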

A short description of data set [2]: Cytotoxicity against multidrug-resistant human LCC-6 cells after 3 days by MTS assay. The data set is classed as cell-based. Particulars: LCC-6, 72 h.
In data set [3] the test system is L929. Briefly: Cytotoxicity against mouse L929 cells after 3 days by MTS assay. The data set is classed as cell-based. Particulars: L929, 72 h.
Data set [4] can be described thus: Cytotoxicity against wild type human LCC-6 cells after 3 days by MTS assay. Particulars: LCC-6, 72 h. In kind it is cell-based.
In data set [5] the target is T1, ATP-dependent translocase ABCB1. Briefly: Inhibition of P-gp-mediated paclitaxel-resistance in P-glycoprotein-expressing human LCC-6 cells assessed as fractional inhibitory concentration index at 0.5 uM after 5 days by MTS assay in presence of 1-(3,4,5-Trimethoxybenzyl)-3,4-bis(3,4-dimethoxyphenyl)-1H-pyrrole-2,5-dione. In kind it is cell-based. The note with it: lcc-6, 120 h. An outline of the steps:
(§2)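 LCC6MDR cells (6000 per well) given two modulators at 0.5 μM each, with serial paclitaxel, doxorubicin or vincristine, for 5 days at 37 °C. IC50 by MTS absorbance at 490 nm. FIC values come from IC50 relative to each modulator alone at 1 μM, and FICI is the sum (modified Chou–Talalay). Synergy: FICI ≤0.5; additive: 0.5–4; antagonism: >4.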

The target is the same in data set [6]. The data set can be described thus: Inhibition of P-gp-mediated paclitaxel-resistance in P-glycoprotein-expressing human LCC-6 cells assessed as fractional inhibitory concentration index at 0.5 uM after 5 days by fraction affected plot assay in presence of 1-(3,4,5-Trimethoxybenzyl)-3,4-bis(3,4-dimethoxyphenyl)-1H-pyrrole-2,5-dione. The data set is classed as cell-based. Particulars: lcc-6, 120 h.

Data set [7] has the same target. Briefly: Inhibition of P-gp-mediated doxorubicin-resistance in P-glycoprotein-expressing human LCC-6 cells assessed as fold decrease in doxorubicin IC50 for cytotoxic activity at 1 uM after 5 days by MTS assay. The data set is classed as cell-based. The note with it: lcc-6, 120 h. A digest of the protocol:
as §1

Data set [8] shares this target. The data set can be described thus: Inhibition of P-gp-mediated vincristine-resistance in P-glycoprotein-expressing human LCC-6 cells assessed as fold decrease in vincristine IC50 for cytotoxic activity at 1 uM after 5 days by MTS assay. The data set is classed as cell-based. Particulars: lcc-6, 120 h. A digest of the protocol:
as §1

Data set [9] concerns LCC-6. The data set can be described thus: Increase in doxorubicin concentration in wild type human LCC-6 cells at 3 uM after 150 mins by spectrofluorimetry. In kind it is functional, cell-based. An outline of the steps:
(§3)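 Cells (1 × 10⁶ LCC6 or LCC6MDR) incubated with 20 μM doxorubicin plus modulator for 150 min at 37 °C; 0.4% DMSO as negative control. Cells washed in cold PBS pH 7.4 and lysed in 0.75 M HCl/0.2% Triton X-100 in isopropanol. Supernatant doxorubicin fluorescence read at ex 460/em 610 nm. Duplicate, repeated twice; mean ± SEM.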

Data set [10] has as its target T1, ATP-dependent translocase ABCB1. Briefly: Inhibition of P-gp-mediated doxorubicin-resistance in P-glycoprotein-expressing human LCC-6 cells assessed as increase in intracellular doxorubicin accumulation at 3 uM after 150 mins by spectrofluorimetry relative to control. In kind it is cell-based. Particulars: lcc-6, 2.5 h. A digest of the protocol: as §3
Data set [11] has the same target. Briefly: Inhibition of P-gp-mediated doxorubicin-resistance in P-glycoprotein-expressing human LCC-6 cells assessed as increase in intracellular doxorubicin accumulation at 0.25 to 3 uM after 150 mins by spectrofluorimetry. In kind it is cell-based. Particulars: lcc-6, 2.5 h. An outline of the steps: as §3
For data set [12] the target is unchanged. The data set can be described thus: Inhibition of P-gp-mediated doxorubicin-resistance in P-glycoprotein-expressing human LCC-6 cells assessed as increase in intracellular doxorubicin accumulation at 8 to 16 uM after 150 mins by spectrofluorimetry. The data set is classed as cell-based. Particulars: lcc-6, 2.5 h. A digest of the protocol:
as §3

A short description of data set [13]: Noncompetitive inhibition of P-gp-mediated doxorubicin transport in multidrug-resistant human LCC-6 cells after 150 mins by dixon plot analysis. In kind it is cell-based. A digest of the protocol:
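LCC6MDR cells (1 × 10⁶) incubated with doxorubicin at 1.5, 4.4, 13.3 or 40 μM and modulator at 0, 0.5, 1 or 2 μM for 150 min at 37 °C. Lysis and fluorescence done as in the accumulation assay. Ki taken from a Dixon plot of reciprocal retention rate vs modulator concentration. Slope replot vs 1/[doxorubicin] used to assign mechanism. Two to four experiments.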

Data set [14] has as its target T1, ATP-dependent translocase ABCB1. Briefly: Inhibition of P-gp-mediated doxorubicin-resistance in P-glycoprotein-expressing human LCC-6 cells assessed as fractional inhibitory concentration index at 0.5 uM after 5 days by MTS assay in presence of 1-(3,4,5-Trimethoxybenzyl)-3,4-bis(3,4-dimethoxyphenyl)-1H-pyrrole-2,5-dion. In kind it is cell-based. Particulars: lcc-6, 120 h. An outline of the steps: as §2

Data set [15] shares this target. Briefly: Inhibition of P-gp-mediated vincristine-resistance in P-glycoprotein-expressing human LCC-6 cells assessed as fractional inhibitory concentration index at 0.5 uM after 5 days by MTS assay in presence of 1-(3,4,5-Trimethoxybenzyl)-3,4-bis(3,4-dimethoxyphenyl)-1H-pyrrole-2,5-dione. The data set is classed as cell-based. Particulars: lcc-6, 120 h. An outline of the steps: as §2

Active and inactive are the calls of the source. No cut-off for these calls is given here.

T1 sequence (P08183 whole entry): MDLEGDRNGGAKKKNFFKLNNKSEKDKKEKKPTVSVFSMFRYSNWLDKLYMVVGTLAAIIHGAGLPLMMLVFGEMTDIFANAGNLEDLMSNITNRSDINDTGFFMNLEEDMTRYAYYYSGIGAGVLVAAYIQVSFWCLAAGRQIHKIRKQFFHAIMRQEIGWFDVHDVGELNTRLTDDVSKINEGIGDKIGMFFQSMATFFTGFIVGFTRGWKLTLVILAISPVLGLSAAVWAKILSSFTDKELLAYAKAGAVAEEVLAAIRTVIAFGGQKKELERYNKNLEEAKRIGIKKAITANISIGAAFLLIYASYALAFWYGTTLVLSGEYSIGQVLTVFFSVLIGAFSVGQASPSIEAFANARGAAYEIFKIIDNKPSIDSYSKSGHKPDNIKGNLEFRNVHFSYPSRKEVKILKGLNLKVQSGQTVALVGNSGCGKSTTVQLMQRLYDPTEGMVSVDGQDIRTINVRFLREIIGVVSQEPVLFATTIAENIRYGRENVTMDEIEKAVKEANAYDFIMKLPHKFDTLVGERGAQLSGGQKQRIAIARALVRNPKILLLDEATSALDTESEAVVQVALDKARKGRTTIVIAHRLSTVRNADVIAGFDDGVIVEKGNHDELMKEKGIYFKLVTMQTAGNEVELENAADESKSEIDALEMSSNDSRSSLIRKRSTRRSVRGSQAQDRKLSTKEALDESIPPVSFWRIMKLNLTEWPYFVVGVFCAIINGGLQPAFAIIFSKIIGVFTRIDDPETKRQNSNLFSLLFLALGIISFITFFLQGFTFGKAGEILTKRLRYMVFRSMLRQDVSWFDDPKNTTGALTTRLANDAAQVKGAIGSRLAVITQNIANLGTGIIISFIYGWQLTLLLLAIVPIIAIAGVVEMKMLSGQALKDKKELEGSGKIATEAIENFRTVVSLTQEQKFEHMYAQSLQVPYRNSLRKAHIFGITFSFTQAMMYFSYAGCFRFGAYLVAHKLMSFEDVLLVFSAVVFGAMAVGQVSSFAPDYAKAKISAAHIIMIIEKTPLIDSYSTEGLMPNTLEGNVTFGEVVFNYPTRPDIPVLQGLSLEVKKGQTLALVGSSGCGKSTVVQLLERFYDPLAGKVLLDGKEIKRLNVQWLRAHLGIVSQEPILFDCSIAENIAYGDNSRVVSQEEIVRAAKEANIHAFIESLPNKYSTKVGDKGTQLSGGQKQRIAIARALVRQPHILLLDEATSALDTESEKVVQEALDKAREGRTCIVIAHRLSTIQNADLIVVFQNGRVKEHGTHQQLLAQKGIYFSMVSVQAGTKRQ

As for `COc1ccc(C2=C(c3ccc(OC)c(OC)c3)C(=S)N(Cc3ccccc3)C2=O)cc1OC`, in [1], the “fold change (FC)” value is 3.4. Moreover, the IC50 in data set [2] and in data set [3] was > 100 µM throughout.
With `COc1ccc(CCN2C(=O)C(c3ccc(OC)c(OC)c3)=C(c3ccc(OC)c(OC)c3)C2=O)cc1`, the “fold change (FC)” value in data set [1] came to 10.7. The IC50 in data set [4] turned out to be 32.5 µM; in [2] it was 18 µM; in data set [3], 21.6 µM. Besides, the “fractional inhibitory concentration index (FICI)” value in [5] and in data set [6] was 1.61 throughout.
As to `C/C=C/C[C@@H](C)C(=O)[C@H]1C(=O)N[C@@H](C(C)C)C(=O)N(C)CC(=O)N(C)[C@@H](CC(C)C)C(=O)N[C@@H](C(C)C)C(=O)N(C)[C@@H](CC(C)C)C(=O)N[C@@H](C)C(=O)N[C@H](C)C(=O)N(C)[C@@H](CC(C)C)C(=O)N(C)[C@@H](CC(C)C)C(=O)N(C)[C@@H](C(C)C)C(=O)N1C` [VALSPODAR], the “fold change (FC)” value in [1] came out at 101.8.
With `COc1ccc(C2=C(c3ccc(OC)c(OC)c3)C(=O)N(CCN3C(=O)C(c4ccc(OC)c(OC)c4)=C(c4ccc(OC)c(OC)c4)C3=O)C2=O)cc1OC`, the “fold change (FC)” value in data set [1] is recorded as 1.4. Further, the IC50 in data set [2] and in data set [3] was > 100 µM each time.
On to `COc1ccc(C2=C(c3ccc(OC)c(OC)c3)C(=O)N(CCCc3cc(OC)c(OC)c(OC)c3)C2=O)cc1OC`, for which, in [1], the “fold change (FC)” value was 4.7. For the same compound, the IC50 in data set [4], in data set [2] and in data set [3] was > 100 µM throughout.
For `COc1ccc(CCN2C(=O)C(c3ccc(OC)c(OC)c3)=C(c3ccc(OC)c(OC)c3)C2=O)cc1OC`, the “fold change (FC)” value in data set [1] stood at 6.9. The IC50 in data set [4], in [2] and in [3] was > 100 µM throughout.
With `COc1ccc(C2=C(c3ccc(OC)c(OC)c3)C(=O)N(CCc3cc(OC)c(OC)c(OC)c3)C2=O)cc1OC`, in [1], the “fold change (FC)” value amounted to 4.5. The IC50 in data set [4], in [2] and in [3] was > 100 µM in each case.
In the case of `COc1ccc(C2=C(c3ccc(OC)c(OC)c3)C(=O)N(CC(=O)c3ccccc3)C2=O)cc1OC`, the “fold change (FC)” value in data set [1] came to 3.9. The IC50 in data set [2] and in data set [3] was > 100 µM in each case.
In the case of `COc1ccc(C2=C(c3ccc(OC)c(OC)c3)C(=O)N(CN3C(=O)C(c4ccc(OC)c(OC)c4)=C(c4ccc(OC)c(OC)c4)C3=O)C2=O)cc1OC`, the “fold change (FC)” value in data set [1] stood at 8. The IC50 in data set [4], in [2] and in data set [3] was > 100 µM throughout.
Regarding `COc1ccc(CN2C(=O)C(c3ccc(OC)c(OC)c3)=C(c3ccc(OC)c(OC)c3)C2=O)cc1OC`, the “fold change (FC)” value in [1] was 12.4. Further, the IC50 in data set [4], in data set [2] and in [3] was > 100 µM in each case. The “fractional inhibitory concentration index (FICI)” value in [5] and in [6] was 2.21 in each case.
On to `COc1ccc(C2=C(c3ccc(OC)c(OC)c3)C(=O)N(Cc3cc(OC)c(OC)c(OC)c3)C2=O)cc1OC`, for which the “fold change (FC)” value in [1] stood at 18.2; in data set [7], 9.5; in data set [8], 14.6; in data set [10], 3. Moreover, the IC50 in data set [4], in [2] and in [3] was > 100 µM throughout. The result in data set [9] was inactive. Further, the Activity result in [11] was “Active”; in data set [12], “Not Active”. Further, the inhibitory constant (Ki) in data set [13] worked out at 5.5 µM.
For `COc1ccc(C2=C(c3ccc(OC)c(OC)c3)C(=O)N(Cc3ccccc3)C2=O)cc1OC`, the “fold change (FC)” value in data set [1] turned out to be 7.9.
As for `COc1ccc(C2=C(c3ccc(OC)c(OC)c3)C(=O)N(CCc3ccccc3)C2=O)cc1OC`, the “fold change (FC)” value in data set [1] worked out at 3.6. The IC50 in data set [2] and in data set [3] was > 100 µM throughout.
For `COc1ccc(CN2C(=O)C(c3ccc(OC)c(OC)c3)=C(c3ccc(OC)c(OC)c3)C2=O)cc1`, the “fold change (FC)” value in data set [1] stood at 9.3. Further, the IC50 in [4], in data set [2] and in [3] was > 100 µM throughout.
Regarding `COc1ccc(C(=O)CN2C(=O)C(c3ccc(OC)c(OC)c3)=C(c3ccc(OC)c(OC)c3)C2=O)cc1`, the “fold change (FC)” value in data set [1] is 9.9; in data set [7], 5.2; in data set [8], 9.3; in data set [10], 2.1. Further, the IC50 in data set [4] is > 100 µM; in [2] it was 90 µM; in [3] it was > 100 µM. Further, the “fractional inhibitory concentration index (FICI)” value in data set [5] was determined as 0.42; in [14], 1.26; in [15] it was 0.89; in data set [6], 0.42. Further, in data set [9], the outcome was inactive. Moreover, the Activity result in [11] was “Active”; in data set [12] it was “Not Active”. For the same compound, the affinity in [13], expressed as Ki, was 5.4 µM.
For `COc1ccc(C2=C(c3ccc(OC)c(OC)c3)C(=S)N(CCc3cc(OC)c(OC)c(OC)c3)C2=O)cc1OC`, the “fold change (FC)” value in data set [1] came out at 2.8.
For the compound `COc1ccc(C2=C(c3ccc(OC)c(OC)c3)C(=O)N(CCO)C2=O)cc1OC`, the “fold change (FC)” value in data set [1] stood at 1.8. Also, the results for the IC50 in data set [2] and in data set [3] were 84 µM and > 100 µM, respectively.
Regarding `COc1ccc(C2=C(c3ccc(OC)c(OC)c3)C(=O)N(C/C=C/c3cc(OC)c(OC)c(OC)c3)C2=O)cc1OC`, the “fold change (FC)” value in data set [1] was found to be 6.2. The IC50 in data set [4], in data set [2] and in [3] was > 100 µM each time.
Turning to `COc1ccc(C2=C(c3ccc(OC)c(OC)c3)C(=O)N(CCCN3C(=O)C(c4ccc(OC)c(OC)c4)=C(c4ccc(OC)c(OC)c4)C3=O)C2=O)cc1OC`, the “fold change (FC)” value in data set [1] turned out to be 5.2. Further, the IC50 in data set [4], in data set [2] and in data set [3] was > 100 µM throughout.
As for `COc1ccc(C(=O)CN2C(=O)C(c3ccc(OC)c(OC)c3)=C(c3ccc(OC)c(OC)c3)C2=O)cc1OC`, the “fold change (FC)” value in data set [1] was determined as 8.2. Besides, the IC50 in data set [4], in [2] and in data set [3] was > 100 µM each time. For the same compound, the “fractional inhibitory concentration index (FICI)” value in [5] and in data set [6] was 2.05 each time.
For `COc1ccc(-c2cn(Cc3cc(OC)c(OC)c(OC)c3)c(OCc3cc(OC)c(OC)c(OC)c3)c2-c2ccc(OC)c(OC)c2)cc1OC`, in [1], the “fold change (FC)” value is reported as 1.6. Besides, the IC50 in [4], in data set [2] and in data set [3] was > 100 µM in each case.

These data come from ChEMBL document CHEMBL1155438, “Design and syntheses of permethyl ningalin B analogues: potent multidrug resistance (MDR) reversal agents of cancer cells” (J Med Chem, 2010).
